In paper PMC7984404 (Journal of Clinical Pharmacology, 2020):

Columns and labels:
[1] = Population pharmacokinetic; assay type: in vivo, human
Method in brief: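 Pooled data from healthy adults, adult HAE patients and pediatric HAE patients aged 2-17 (2172 plasma concentrations, LC-MS/MS) were fitted with a two-compartment model. It had first-order absorption, lag time, and allometric weight effects with estimated exponents. Between-subject variability was log-normal, with additive plus proportional residual error. Covariates were weight, age, sex, race and attack within 12 h. CIs came from about 1000 bootstrap replicates, with prediction-corrected VPC.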

Exposure parameters = assay type: in vivo, human; details: for AUC0-6, mean (%CV) / AUC0-6, median [range] / Cmax, mean (%CV) / Cmax, median [range]: popPK model-derived
Method in brief: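 Final popPK model simulated concentration-time profiles from each subject's actual dosing history: single SC doses of 30 or 45 mg in adult HAE patients, and 0.05, 0.2 and 0.4 mg/kg single ascending doses in healthy adults. AUC0-6 came from simulated rich profiles by the trapezoidal rule, alongside Cmax, tmax and distribution and terminal half-lives. Values were summarised descriptively.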

[2] = system: pediatric patients with HAE; assay: Time to onset of symptom relief; assay type: in vivo, human; details: for Median time to 50% probability of TOSR: pediatric HAE
Method in brief: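 Pediatric HAE patients aged 2-17 received single SC 0.4 mg/kg (≤30 mg). The investigator scored symptoms before and after dosing. TOSR was the earliest time with ≥20% improvement in composite score and no component worsening. Model-predicted CTOSR, AUC0-TOSR, AUC0-6 and Cmax were related to TOSR by Kaplan-Meier curves stratified by exposure tertiles, and also by age group and sex.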

[3] = cited from earlier work
[4] = final popPK model, typical value, reference 70 kg
[5] = typical 70-kg adult, final popPK model
[6] = adult patients with HAE, SC 30 mg, n = 4
[7] = adult patients with HAE, SC 45 mg, n = 4
[8] = healthy subjects, SC 0.4 mg/kg, n = 24
[9] = healthy subjects, SC 30 mg, n = 109
[10] = pediatric patients with HAE 2-5 years, SC 0.4 mg/kg, n = 2
[11] = pediatric patients with HAE, SC 0.4 mg/kg (≤30 mg)

Structure (SMILES): NC(N)=NCCC[C@@H](N)C(=O)N[C@@H](CCCN=C(N)N)C(=O)N1CCC[C@H]1C(=O)N1C[C@H](O)C[C@H]1C(=O)NCC(=O)N[C@@H](Cc1cccs1)C(=O)N[C@@H](CO)C(=O)N1Cc2ccccc2C[C@@H]1C(=O)N1[C@H](C(=O)N[C@@H](CCCN=C(N)N)C(=O)O)C[C@@H]2CCCC[C@@H]21 [icatibant]
- Cl/F lower than in a 70-kg adult ([1]; 60-kg adolescent (aged 12-17 years), final popPK model): 7%
- Time to complete absorption after dosing ([1]; SC dosing, expected from final popPK model): ≤ 1 h
- Absorption half-life t1/2(a) ([1]; corresponding to ka = 3.27 h^–1, SC dosing, final popPK model): ~12.7 min
- Allometric exponent of weight (weight/70) on Vc/F ([1]; final popPK model): 0.671
- Allometric exponent of weight (weight/70) on Vp/F ([1]; final popPK model): 0.671
- Multiplicative factor on Vc/F if female ([1]; final popPK model): 0.855
- Multiplicative factor on Vc/F if nonwhite ([1]; final popPK model): 1.11
- Typical Cl/F lower in females than in males ([1]; final popPK model): about 12%
- Typical Cl/F lower in pediatric patients who experienced an acute attack ([1]; final popPK model): 9%
- Typical Vc/F higher in nonwhite than in white subjects ([1]; final popPK model): 11%
- ka (absorption rate constant) ([1]; final popPK model, SC dosing, n = 172 (adults and pediatric HAE), typical value): 3.27 h^–1
- tlag (lag time) ([1]; final popPK model, SC dosing, n = 172, typical value): 0.0426 h
- Vc/F (apparent central volume of distribution) ([1]; final popPK model, SC dosing, n = 172, typical value, reference 70 kg): 20.4 L
- Cl/F (apparent total clearance) ([1]; final popPK model, SC dosing, n = 172, typical value, reference 70 kg, age 25): 15.4 L/h
- Clp/F (apparent intercompartmental clearance) [1, 4]: 0.398 L/h
- Vp/F (apparent peripheral volume of distribution) [1, 4]: 1.75 L
- Clearance slower relative to a subject aged 25 years ([1]; subject aged 45 years, age effect of final popPK model): 20%
- Cl/F lower than in a 70-kg adult ([1]; typical 40-kg child (aged 2-11 years), final popPK model): 25%
- Distribution half-life t1/2(α) [1, 5]: 53.4 min
- Terminal elimination half-life t1/2(β) [1, 5]: 3.2 h
- AUC0-6, mean (%CV) (Exposure parameters; [6]): 2725 (25.3) ng·h/mL
- AUC0-6, median [range] (Exposure parameters; [6]): 2975 [1734‐3216] ng·h/mL
- Cmax, mean (%CV) (Exposure parameters; [6]): 1279 (16.7) ng/mL
- Cmax, median [range] (Exposure parameters; [6]): 1254 [1056‐1551] ng/mL
- AUC0-6, mean (%CV) (Exposure parameters; [7]): 5473 (18.6) ng·h/mL
- AUC0-6, median [range] (Exposure parameters; [7]): 5565 [4155‐6608] ng·h/mL
- Cmax, mean (%CV) (Exposure parameters; [7]): 2136 (16.3) ng/mL
- Cmax, median [range] (Exposure parameters; [7]): 2222 [1680‐2421] ng/mL
- AUC0-6, mean (%CV) (Exposure parameters; [8]): 2669 (20.9) ng·h/mL
- AUC0-6, median [range] (Exposure parameters; [8]): 2704 [1720‐3829] ng·h/mL
- Cmax, mean (%CV) (Exposure parameters; [8]): 1240 (25.1) ng/mL
- Cmax, median [range] (Exposure parameters; [8]): 1258 [836‐2120] ng/mL
- AUC0-6, mean (%CV) (Exposure parameters; [9]): 2038 (23.8) ng·h/mL
- AUC0-6, median [range] (Exposure parameters; [9]): 1941 [1126‐3311] ng·h/mL
- Cmax, mean (%CV) (Exposure parameters; [9]): 974 (30.1) ng/mL
- Cmax, median [range] (Exposure parameters; [9]): 915 [524‐2115] ng/mL
- AUC0-6, mean (%CV) (Exposure parameters; [10]): 900 (24.6) ng·h/mL
- AUC0-6, median [range] (Exposure parameters; [10]): 900 [744‐1056] ng·h/mL
- Cmax, mean (%CV) (Exposure parameters; [10]): 692 (18.1) ng/mL
- Cmax, median [range] (Exposure parameters; [10]): 692 [604‐780] ng/mL
- Mean AUC0-6 lower than in adult patients with HAE treated with 30 mg (Exposure parameters; [11]): about 50%
- Mean Cmax lower than in adult patients with HAE treated with 30 mg (Exposure parameters; [11]): ~42%
- Median time to 50% probability of TOSR ([2]; first tertile of CTOSR): 2.00 h
- Time within which all patients displayed resolution of symptoms ([2]; pediatric patients with HAE, single SC 0.4 mg/kg (≤30 mg)): ≤ 4 h
- Median time to 50% probability of TOSR ([2]; second tertile of CTOSR): 1.03 h
- Time to achievement of maximum plasma concentrations ([3]; adults, single subcutaneous injection of 30 mg): ≤ 1 h
- Parent drug excreted unchanged in human urine ([3]; human): < 10%
